Reference: ChEMBL document CHEMBL4732114, “Design and structural optimization of novel 2H-benzo[h]chromene derivatives that target AcrB and reverse bacterial multidrug resistance” (Eur J Med Chem, 2021)

Key:
Cell membrane [1] = assay: Induction of outer membrane permeabilization in wild type Escherichia coli BW25113 assessed as increase in nitrocefin hydrolysis at 64 ug/ml in presence of CCCP by spectroscopic analysis; conditions: dose 64 µg/ml
How it was run: (§1)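 Intact E. coli were treated with 10 μM CCCP to block nitrocefin efflux, then given compound, nothing, or polymyxin B as permeabilizer control. Nitrocefin was added, and hydrolysis by periplasmic β-lactamase was followed as the rise in absorbance at 490 nm. Duplicate experiments were run on different days.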

Cell membrane [2] = assay: Induction of inner membrane permeabilization in wild type Escherichia coli BW25113 assessed as perturbation of proton motive force at 64 ug/ml measured after 10 mins in presence of CCCP and glucose by Di0C2(3) probe based fluorescence assay; conditions: escherichia coli bw25113, 10 min, dose 64 µg/ml
How it was run: (§2)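 Cell suspensions were left untreated or exposed to 8-128 µg/mL compound for 10 min. DiOC₂(3) was then added and fluorescence followed to a plateau. Cells were re-energized with 0.5% glucose, and the rise in fluorescence was read as membrane-potential build-up. CCCP was added last to dissipate the potential.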

[3] = target: T1, Multidrug efflux pump subunit AcrB (Escherichia coli (strain K12)) (UniProt P31224); assay: Inhibition of AcrB in multidrug-resistant Escherichia coli BW25113 assessed as potentiation of chloramphenicol-induced antibacterial activity by measuring fold change in chloramphenicol MIC at 64 ug/ml by checkerboard titration method relative to chloramphenicol MIC; conditions: dose 64.0 µg/ml
T1 sequence (whole entry): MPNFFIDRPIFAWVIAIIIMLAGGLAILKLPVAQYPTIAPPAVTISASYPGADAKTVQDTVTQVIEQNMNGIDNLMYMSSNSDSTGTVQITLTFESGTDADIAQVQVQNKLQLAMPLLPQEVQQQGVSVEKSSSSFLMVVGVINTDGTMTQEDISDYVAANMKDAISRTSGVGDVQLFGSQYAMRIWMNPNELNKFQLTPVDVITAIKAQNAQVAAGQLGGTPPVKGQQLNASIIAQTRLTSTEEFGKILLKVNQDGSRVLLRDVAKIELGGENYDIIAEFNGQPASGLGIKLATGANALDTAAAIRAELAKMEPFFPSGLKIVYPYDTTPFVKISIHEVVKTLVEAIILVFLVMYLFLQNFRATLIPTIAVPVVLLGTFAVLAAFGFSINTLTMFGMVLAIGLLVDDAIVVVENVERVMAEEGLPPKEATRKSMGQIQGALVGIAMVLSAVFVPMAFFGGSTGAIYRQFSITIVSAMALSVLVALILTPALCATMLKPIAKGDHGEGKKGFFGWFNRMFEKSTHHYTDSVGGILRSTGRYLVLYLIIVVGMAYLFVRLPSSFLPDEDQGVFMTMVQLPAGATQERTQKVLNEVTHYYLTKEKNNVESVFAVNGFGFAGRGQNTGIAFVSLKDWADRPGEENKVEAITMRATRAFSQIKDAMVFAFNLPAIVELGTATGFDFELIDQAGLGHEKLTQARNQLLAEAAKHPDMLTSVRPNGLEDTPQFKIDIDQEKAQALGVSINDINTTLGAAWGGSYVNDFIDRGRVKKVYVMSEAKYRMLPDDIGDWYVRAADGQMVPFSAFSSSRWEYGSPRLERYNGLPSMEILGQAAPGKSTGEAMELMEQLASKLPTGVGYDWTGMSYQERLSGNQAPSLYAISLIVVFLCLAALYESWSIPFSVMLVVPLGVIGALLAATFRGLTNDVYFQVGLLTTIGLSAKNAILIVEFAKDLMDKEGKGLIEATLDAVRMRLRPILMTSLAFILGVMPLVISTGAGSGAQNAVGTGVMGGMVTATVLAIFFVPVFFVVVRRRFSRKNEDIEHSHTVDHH

[4] = target: T1, Multidrug efflux pump subunit AcrB (Escherichia coli (strain K12)); assay: Inhibition of AcrB in multidrug-resistant Escherichia coli BW25113 assessed as potentiation of tetraphenylphosphonium-induced antibacterial activity by measuring fold change in tetraphenylphosphonium MIC at 64 ug/ml by checkerboard titration method relative to tetraphenylphosphonium MIC; conditions: dose 64.0 µg/ml
[5] = Cytotoxicity against human HepG2 cells assessed as growth inhibition at 10 uM relative to control; format: cell-based; conditions: read-out: GI
How it was run: (§3)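 HepG2 cells treated at 10 μM and at 100 μM. Cell viability or inhibition rate recorded per concentration, with paclitaxel as positive control.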

Cell membrane [6] = assay: Induction of inner membrane permeabilization in wild type Escherichia coli BW25113 assessed as perturbation of proton motive force at 8 ug/ml measured after 10 mins in presence of CCCP and glucose by Di0C2(3) probe based fluorescence assay; conditions: escherichia coli bw25113, 10 min, dose 8 µg/ml; how it was run: as §2
[7] = Cytotoxicity against human HepG2 cells assessed as growth inhibition at 100 uM relative to control; format: cell-based; conditions: read-out: GI; how it was run: as §3
Cell membrane [8] = assay: Induction of outer membrane permeabilization in wild type Escherichia coli BW25113 assessed as increase in nitrocefin hydrolysis at 256 ug/ml in presence of CCCP by spectroscopic analysis; conditions: dose 256 µg/ml; how it was run: as §1
Cell membrane [9] = assay: Induction of outer membrane permeabilization in wild type Escherichia coli BW25113 assessed as increase in nitrocefin hydrolysis at 8 ug/ml in presence of CCCP by spectroscopic analysis; conditions: dose 8 µg/ml; how it was run: as §1
[10] = target: T1, Multidrug efflux pump subunit AcrB (Escherichia coli (strain K12)); assay: Inhibition of AcrB in multidrug-resistant Escherichia coli BW25113 assessed as potentiation of levofloxacin-induced antibacterial activity by measuring fold change in levofloxacin MIC at 8 ug/ml by checkerboard titration method relative to levofloxacin MIC; conditions: dose 8.0 µg/ml
[11] = target: T1, Multidrug efflux pump subunit AcrB (Escherichia coli (strain K12)); assay: Inhibition of AcrB in multidrug-resistant Escherichia coli BW25113 assessed as potentiation of tetraphenylphosphonium-induced antibacterial activity by measuring fold change in tetraphenylphosphonium MIC at 8 ug/ml by checkerboard titration method relative to tetraphenylphosphonium MIC; conditions: dose 8.0 µg/ml
[12] = target: T1, Multidrug efflux pump subunit AcrB (Escherichia coli (strain K12)); assay: Inhibition of AcrB in multidrug-resistant Escherichia coli BW25113 assessed as potentiation of chloramphenicol-induced antibacterial activity by measuring fold change in chloramphenicol MIC at 128 ug/ml by checkerboard titration method relative to chloramphenicol MIC; conditions: dose 128.0 µg/ml
[13] = target: T1, Multidrug efflux pump subunit AcrB (Escherichia coli (strain K12)); assay: Inhibition of AcrB in multidrug-resistant Escherichia coli BW25113 assessed as potentiation of erythromycin-induced antibacterial activity by measuring fold change in erythromycin MIC at 8 ug/ml by checkerboard titration method relative to erythromycin MIC; conditions: dose 8.0 µg/ml
[14] = target: T1, Multidrug efflux pump subunit AcrB (Escherichia coli (strain K12)); assay: Inhibition of AcrB in multidrug-resistant Escherichia coli BW25113 assessed as potentiation of tetraphenylphosphonium-induced antibacterial activity by measuring fold change in tetraphenylphosphonium MIC at 128 ug/ml by checkerboard titration method relative to tetraphenylphosphonium MIC; conditions: dose 128.0 µg/ml
[15] = target: T1, Multidrug efflux pump subunit AcrB (Escherichia coli (strain K12)); assay: Inhibition of AcrB in multidrug-resistant Escherichia coli BW25113 assessed as potentiation of erythromycin-induced antibacterial activity by measuring fold change in erythromycin MIC at 128 ug/ml by checkerboard titration method relative to erythromycin MIC; conditions: dose 128.0 µg/ml
[16] = target: T1, Multidrug efflux pump subunit AcrB (Escherichia coli (strain K12)); assay: Inhibition of AcrB in multidrug-resistant Escherichia coli BW25113 assessed as potentiation of levofloxacin-induced antibacterial activity by measuring fold change in levofloxacin MIC at 128 ug/ml by checkerboard titration method relative to levofloxacin MIC; conditions: dose 128.0 µg/ml

CC1(C)CC(=O)c2ccc(OCC(=O)Nc3ccc(C#N)c(C(F)(F)F)c3)cc2O1
Activity (Cell membrane [1]): Not Active
Activity (Cell membrane [2]): Not Active
fold change (FC) [3]: 2
fold change (FC) [4]: 4

CC1(C)CCc2c(C(=O)N3CCOCC3)cc3c(OCc4ccccc4)cccc3c2O1
inhibition at 10 µM [5]: 2%
Activity (Cell membrane [2]): Not Active
Activity (Cell membrane [6]): Not Active
inhibition at 100 µM [7]: 66%

C=CC(=O)Nc1ccc(COc2cccc3c4c(c(C(=O)N5CCOCC5)cc23)CCC(C)(C)O4)cc1
Activity (Cell membrane [6]): Not Active

CNC(=O)c1ccc(COc2cccc3c4c(c(Cn5cnnn5)cc23)CCC(C)(C)O4)cc1
Activity (Cell membrane [1]): Not Active

Cc1ccccc1COc1cccc2c3c(c(-c4nnco4)cc12)CCC(C)(C)O3
Activity (Cell membrane [8]): Not Active

CC1(C)CCc2c(-c3nnco3)cc3c(OCc4ccc(C#N)cc4)cccc3c2O1
Activity (Cell membrane [2]): Not Active

CC1CN(C(=O)c2cc3c(OCc4c(Cl)cccc4Cl)cccc3c3c2CCC(C)(C)O3)CC(C)O1 (stereo not given)
Activity (Cell membrane [9]): Not Active
fold change (FC) [10]: 2
Activity (Cell membrane [6]): Not Active

CC1(C)CCc2c(C(=O)O)cc3c(OCc4ccccc4)cccc3c2O1
Activity (Cell membrane [2]): Not Active

CC1(C)CCc2c(C(=O)N3CCOCC3)cc3c(OCc4ccc(C(F)(F)F)cc4)cccc3c2O1
Activity (Cell membrane [2]): Not Active
Activity (Cell membrane [6]): Not Active

CC(C)NCCOc1ccc2c(c1)OC(C)(C)CC2=O
Activity (Cell membrane [6]): Not Active

CC1(C)CCc2c(-c3nnco3)cc3c(OCc4ccc([N+](=O)[O-])cc4)cccc3c2O1
Activity (Cell membrane [8]): Not Active

CC1(C)CCc2c(Cn3cnnn3)cc3c(OCc4ccccc4)cccc3c2O1
Activity (Cell membrane [1]): Not Active

Cc1ccc(COc2cccc3c4c(c(-c5nnco5)cc23)CCC(C)(C)O4)cc1
fold change (FC) [11]: 2
fold change (FC) [12]: < 16
inhibition at 10 µM [5]: 6%
fold change (FC) [10]: 2
fold change (FC) [13]: 2
fold change (FC) [14]: < 16
inhibition at 100 µM [7]: 87%
fold change (FC) [15]: < 16
fold change (FC) [16]: < 16
